≈ marks a conversion by molar mass, not a printed value.
Legend:
Type in all cases: functional
[1] = system: Haemophilus influenzae; test: Antibacterial activity against Haemophilus influenzae SR27914 clinical isolate assessed as growth inhibition by CLSI broth microdilution method
How it was run: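 MIC by CLSI broth microdilution using Haemophilus test medium.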

[2] = system: Staphylococcus aureus; test: Antibacterial activity against linezolid-resistant Staphylococcus aureus NRS271 assessed as growth inhibition by CLSI broth microdilution method
How it was run: (§1)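 MIC by CLSI broth microdilution in cation-adjusted Mueller-Hinton broth. Lowest concentration inhibiting growth taken as MIC.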

[3] = system: Staphylococcus aureus; test: Antibacterial activity against Staphylococcus aureus Smith assessed as growth inhibition by CLSI broth microdilution method
How it was run: (§2)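 MIC by CLSI broth microdilution in cation-adjusted Mueller-Hinton broth; S. pneumoniae medium supplemented with 5% lysed horse blood.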

[4] = system: Staphylococcus aureus; test: Antibacterial activity against Staphylococcus aureus SR20549 clinical isolate assessed as growth inhibition by CLSI broth microdilution method; how it was run: as §2
[5] = system: Moraxella catarrhalis; test: Antibacterial activity against Moraxella catarrhalis SR26840 clinical isolate assessed as growth inhibition by CLSI broth microdilution method; how it was run: as §2
[6] = system: Enterococcus faecium; test: Antibacterial activity against Enterococcus faecium SR7940 clinical isolate assessed as growth inhibition by CLSI broth microdilution method; how it was run: as §2
[7] = system: Enterococcus faecalis; test: Antibacterial activity against Enterococcus faecalis SR1004 clinical isolate assessed as growth inhibition by CLSI broth microdilution method; how it was run: as §2
[8] = system: Streptococcus pneumoniae; test: Antibacterial activity against Streptococcus pneumoniae SR26207 clinical isolate assessed as growth inhibition by CLSI broth microdilution method; how it was run: as §2
[9] = system: Staphylococcus aureus; test: Antibacterial activity against methicillin-resistant Staphylococcus aureus SR3637 infected in JCL/ICR mouse systemic infection model assessed as mortality administered as iv measured over 7 days; details: 168 h
How it was run: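 Five-week-old male JCL/ICR mice (20–25 g), five per group. Infected intraperitoneally with 0.5 or 1.0 mL bacterial suspension (about 100× LD50). Intravenous dosing 1 h post-infection. Mortality followed 7 days; ED50 with 95% confidence limits by logit method.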

[10] = system: Staphylococcus aureus; test: Antibacterial activity against methicillin-resistant Staphylococcus aureus SR3637 assessed as growth inhibition by CLSI broth microdilution method; how it was run: as §1
[11] = system: Staphylococcus aureus; test: Antibacterial activity against methicillin-resistant Staphylococcus aureus SR3637 infected in JCL/ICR mouse systemic infection model assessed as mortality administered as po measured over 7 days; details: 168 h
How it was run: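 Five-week-old male JCL/ICR mice (20–25 g), five per group. Infected intraperitoneally with 0.5 or 1.0 mL bacterial suspension (about 100× LD50). Oral dosing 1 h post-infection. Mortality followed 7 days; ED50 with 95% confidence limits by logit method.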

Row | SMILES | MIC [1] | MIC [2] | MIC [3] | MIC [4] | MIC [5] | MIC [6] | MIC [7] | MIC [8] | ED50 [9] | MIC [10] | ED50 [11]
1 | O=C(CO)N1CCN(c2ccc(N3C[C@H](CNc4ccon4)OC3=O)cc2F)CCN1 | 32 µg/mL (≈ 73.7 µM) | 64 µg/mL (≈ 147 µM) | 2 µg/mL (≈ 4.6 µM) | 1 µg/mL (≈ 2.3 µM) | 16 µg/mL (≈ 36.8 µM) | 2 µg/mL (≈ 4.6 µM) | 2 µg/mL (≈ 4.6 µM) | 0.5 µg/mL (≈ 1.15 µM) |  |  | 
2 | O=C(CO)N1CCN(c2c(F)cc(N3C[C@H](Cn4ccnn4)OC3=O)cc2F)CCN1 | 8 µg/mL (≈ 18.3 µM) | 16 µg/mL (≈ 36.6 µM) | 2 µg/mL (≈ 4.57 µM) | 1 µg/mL (≈ 2.29 µM) | 4 µg/mL (≈ 9.14 µM) | 1 µg/mL (≈ 2.29 µM) | 1 µg/mL (≈ 2.29 µM) | 0.5 µg/mL (≈ 1.14 µM) | 1.71 mg/kg | 1 µg/mL (≈ 2.29 µM) | 
3 | O=C(CO)N1CCN(c2c(F)cc(N3C[C@H](Cn4ccnn4)OC3=O)cc2F)CCO1 | 16 µg/mL (≈ 36.5 µM) | 16 µg/mL (≈ 36.5 µM) | 2 µg/mL (≈ 4.56 µM) | 1 µg/mL (≈ 2.28 µM) | 8 µg/mL (≈ 18.2 µM) | 2 µg/mL (≈ 4.56 µM) | 2 µg/mL (≈ 4.56 µM) | 1 µg/mL (≈ 2.28 µM) |  |  | 
4 | O=C1O[C@@H](Cn2ccnn2)CN1c1cc(F)c(N2CCNOCC2)c(F)c1 | 8 µg/mL (≈ 21 µM) | 16 µg/mL (≈ 42.1 µM) | 2 µg/mL (≈ 5.26 µM) | 1 µg/mL (≈ 2.63 µM) | 4 µg/mL (≈ 10.5 µM) | 1 µg/mL (≈ 2.63 µM) | 2 µg/mL (≈ 5.26 µM) | 0.5 µg/mL (≈ 1.31 µM) |  |  | 
5 | O=C(CO)N1CCN(c2c(F)cc(N3C[C@H](CNc4ccon4)OC3=O)cc2F)CCN1 | 16 µg/mL (≈ 35.4 µM) | 8 µg/mL (≈ 17.7 µM) | 0.5 µg/mL (≈ 1.11 µM) | 0.5 µg/mL (≈ 1.11 µM) | 16 µg/mL (≈ 35.4 µM) | 1 µg/mL (≈ 2.21 µM) | 0.25 µg/mL (≈ 0.553 µM) | 0.125 µg/mL (≈ 0.276 µM) | 2.18 mg/kg | 0.5 µg/mL (≈ 1.11 µM) | 2.83 mg/kg
6 | O=C(CO)N1CCN(c2c(F)cc(N3C[C@H](CNc4ccon4)OC3=O)cc2F)CCO1 | 16 µg/mL (≈ 35.3 µM) | 8 µg/mL (≈ 17.6 µM) | 0.5 µg/mL (≈ 1.1 µM) | 0.25 µg/mL (≈ 0.551 µM) | 4 µg/mL (≈ 8.82 µM) | 1 µg/mL (≈ 2.21 µM) | 0.5 µg/mL (≈ 1.1 µM) | 0.25 µg/mL (≈ 0.551 µM) | > 10 mg/kg | 0.25 µg/mL (≈ 0.551 µM) | 
7 | O=C1O[C@@H](CNc2ccon2)CN1c1cc(F)c(N2CCNOCC2)c(F)c1 | 16 µg/mL (≈ 40.5 µM) | 16 µg/mL (≈ 40.5 µM) | 1 µg/mL (≈ 2.53 µM) | 0.5 µg/mL (≈ 1.26 µM) | 4 µg/mL (≈ 10.1 µM) | 1 µg/mL (≈ 2.53 µM) | 0.5 µg/mL (≈ 1.26 µM) | 0.125 µg/mL (≈ 0.316 µM) |  |  | 
8 | CC(=O)NC[C@H]1CN(c2ccc(N3CCNN(C(=O)CO)CC3)c(F)c2)C(=O)O1 | 16 µg/mL (≈ 39.1 µM) | 64 µg/mL (≈ 156 µM) | 2 µg/mL (≈ 4.88 µM) | 4 µg/mL (≈ 9.77 µM) | 8 µg/mL (≈ 19.5 µM) | 4 µg/mL (≈ 9.77 µM) | 2 µg/mL (≈ 4.88 µM) | 1 µg/mL (≈ 2.44 µM) |  |  | 
9 | CC(=O)NC[C@H]1CN(c2cc(F)c(N3CCNN(C(=O)CO)CC3)c(F)c2)C(=O)O1 | 8 µg/mL (≈ 18.7 µM) | 16 µg/mL (≈ 37.4 µM) | 1 µg/mL (≈ 2.34 µM) | 1 µg/mL (≈ 2.34 µM) | 4 µg/mL (≈ 9.36 µM) | 4 µg/mL (≈ 9.36 µM) | 2 µg/mL (≈ 4.68 µM) | 0.25 µg/mL (≈ 0.585 µM) |  |  | 

From ChEMBL document CHEMBL2375276, “Antibacterial oxazolidinone analogues having a N-hydroxyacetyl-substituted seven-membered [1,2,5]triazepane or [1,2,5]oxadiazepane C-ring unit” (Eur J Med Chem, 2013)
